Measurements collected from several papers.
Protocols differ between the studies behind these lines.
Tmem97: Sigma intracellular receptor 2 (Tmem97, Rattus norvegicus, UniProt Q5U3Y7)
MTNR1A: Melatonin receptor type 1A (MTNR1A, Homo sapiens, UniProt P48039)
F2 trypsin-like site: Prothrombin, trypsin-like site (F2, Bos taurus, UniProt P00735)
FLT3: Receptor-type tyrosine-protein kinase FLT3 (FLT3, Homo sapiens, UniProt P36888)
HTR2C: 5-hydroxytryptamine receptor 2C (HTR2C, Homo sapiens, UniProt P28335)
CYP51: Sterol 14-alpha demethylase (CYP51, Trypanosoma cruzi, UniProt Q7Z1V1)

SMILES	target	assay	conditions	quantity	value
O=C(NCCN1CCCCC1)c1cc(Br)ccc1O	Tmem97	ligand displacement, radioligand	cell membranes	Ki	> 10000 nM
O=C(NCCc1cccc2ccccc12)C1CCC1	MTNR1A	β-arrestin recruitment, agonist		EC50	288 nM
CC(C)(C)[C@H](NC(=O)[C@H](CCCNC(=N)N)NC(=O)Cc1ccc(CNC(=N)N)cc1)C(=O)N[C@@H](CCONC(=N)N)C(=O)NCc1ccc(C(=N)N)cc1	F2 trypsin-like site	enzyme activity, inhibitor	pH 8	Ki	9600 nM
COc1ccc(-c2nsc(NC(=O)[C@@H]3C[C@H]3C)c2C)cc1	Metabotropic glutamate receptor 1 (Grm1, Rattus norvegicus, UniProt P23385)	ligand displacement, radioligand		Ki	0.6 nM
CCC(=O)NC1Cc2ccccc2C(c2ccccc2)C1 (stereo not shown)	MTNR1A	cAMP, agonist, TR-FRET		EC50	282 nM
c1cc(Nc2nccc(NC3CCCCC3)n2)cc(-c2cc[nH]n2)c1	FLT3	enzyme activity, inhibitor		IC50	96 nM
C[C@@H]1Cc2ccccc2N1C(=O)NCCCCN(C)[C@@H]1Cc2cccc3[nH]c(=O)n(c23)C1	HTR2C	ligand displacement, radioligand		Ki	> 10000 nM
COc1ccc2[nH]cc(CCNC(C)=O)c2c1I	MTNR1A	β-arrestin recruitment, agonist		EC50	52.5 nM
CC(C)(C)[C@H](NC(=O)[C@H](CCCNC(=N)N)NC(=O)Cc1ccc(CNC(=N)N)cc1)C(=O)N[C@@H](CCCNC(=N)N)C(=O)NCc1ccc(C(=N)N)cc1	F2 trypsin-like site	enzyme activity, inhibitor	pH 8	Ki	20000 nM
CCOC(=O)c1nc(N(C)CCc2cnccn2)ccc1Br	MTNR1A	cAMP, agonist, luciferase		EC50	29.4 nM
COc1ccc2c(c1)C(CNC(N)=O)Cc1ccccc1C2 (stereo not shown)	MTNR1A	GTPγS binding, agonist, radiometric	cell membranes	EC50	28.2 nM
c1cncc(-c2cccc(Nc3nccc(NC4CCCC4)n3)c2)c1	FLT3	enzyme activity, inhibitor		IC50	13 nM
COCC(CNC(C)=O)c1cccc2ccc(OC)cc12 (stereo not shown)	MTNR1A	β-arrestin recruitment, agonist		EC50	3.09 nM
COc1cccc2c1CCN(C(=O)c1cncn1C)C2	MTNR1A	cAMP, agonist, luciferase		EC50	22.7 nM
Cc1ccc(C(=O)Nc2ccc(Oc3cc4cnn(C)c4cc3-c3cn[nH]c3)c(F)c2)c(=O)n1-c1ccc(F)cc1	FLT3	enzyme activity, inhibitor, radiometric		IC50	31 nM
CC(C)Nc1ccnc(Nc2ccc(-c3ccccc3)cc2)n1	FLT3	enzyme activity, inhibitor		IC50	15000 nM
COc1cccc2c1CCN(C(=O)c1c[nH]nc1-c1ccc(Cl)s1)C2	MTNR1A	cAMP, agonist, luciferase		EC50	76.3 nM
CCc1nc2cc(OCCCCN3CCC(c4cccc(Cl)c4Cl)CC3)ccc2s1	HTR2C	cell-free assay, radioligand		Ki	210 nM
Fc1ccc(CNc2cccc(-c3nnc[nH]3)c2)c(F)c1	MTNR1A	cAMP, agonist, luciferase		EC50	245 nM
c1cc(Nc2nccc(NC3CCCCC3)n2)cc(C2CC2)c1	FLT3	enzyme activity, inhibitor		IC50	2590 nM
Cc1cc2nc3c(=O)[nH]c(=O)nc-3n(C[C@H](O)[C@H](O)[C@H](O)COP(=O)(O)OP(=O)(O)OC[C@H]3O[C@@H](n4cnc5c(N)ncnc54)[C@H](O)[C@@H]3O)c2cc1C	BMP-2-inducible protein kinase (BMP2K, Homo sapiens, UniProt Q9NSY1)	binding	lysate	Kd	31 nM
O=C(NCCCn1ccnc1)O[C@@H](Cn1ccnc1)c1ccc(F)cc1	CYP51	binding		Kd	87 nM

SMILES	target	assay	conditions	quantity	value
CC(C)Nc1ccnc(Nc2ccc(C(N)=O)cc2)n1	FLT3	enzyme activity, inhibitor		IC50	213 nM
CC(C)(C)[C@H](NC(=O)[C@H](CCONC(=N)N)NC(=O)Cc1ccc(CN)cc1)C(=O)N[C@@H](CCONC(=N)N)C(=O)NCc1ccc(C(=N)N)cc1	F2 trypsin-like site	enzyme activity, inhibitor	pH 8	Ki	25000 nM
COCC(C)Nc1ccnc(Nc2cccc(-c3cccnc3)c2)n1 (stereo not shown)	FLT3	enzyme activity, inhibitor		IC50	< 6 nM
O=C(NCCN1CCCCC1)c1ccc(OCCF)c(Br)c1	Tmem97	ligand displacement, radioligand	cell membranes	Ki	42.8 nM
COc1cc2c(CCNC(C)=O)c[nH]c2cc1I	MTNR1A	β-arrestin recruitment, agonist		EC50	5.25 nM
c1ccc(N2CCCC(Nc3nccc(NC4CCCCC4)n3)C2)cc1 (stereo not shown)	FLT3	enzyme activity, inhibitor		IC50	3260 nM
CCCCN1CCN(C2CCCCC2)CC1	Tmem97	ligand displacement, radioligand	cell membranes	Ki	65.2 nM
O=C(Nc1ccc(Sc2ccc([N+](=O)[O-])cc2)cc1)O[C@H](Cn1ccnc1)c1ccc(Cl)cc1	CYP51	binding		Kd	162 nM
CCc1nnc(SCc2cc(C(=O)OC)cs2)[nH]1	MTNR1A	cAMP, agonist, luciferase		EC50	17.8 nM
COc1ccc2ccn(CCCCN3CCc4cc(OC)c(OC)cc4C3)c2c1	Tmem97	ligand displacement, radioligand	cell membranes	Ki	8.68 nM
O=C(O[C@H](Cn1ccnc1)c1ccccc1)c1ccc(-c2ccccc2)cc1	CYP51	binding		Kd	46 nM
Cc1cc(Nc2cc3ncccc3c(N[C@@H]3C[C@H]4CC[C@@H](C3)N4CCC#N)n2)n[nH]1	Ephrin type-B receptor 6 (EPHB6, Homo sapiens, UniProt O15197)	binding, competition with immobilised ligand		Kd	2000 nM
CN(Cc1ccsc1)c1ccnc(Cl)c1	MTNR1A	cAMP, agonist, luciferase		EC50	2660 nM
COc1ccc2c(Oc3ccc4c(C(=O)Nc5ccccc5N)cccc4c3)ccnc2c1	Mitogen-activated protein kinase 11 (MAPK11, Homo sapiens, UniProt Q15759)	enzyme activity, inhibitor		IC50	> 500 nM
COc1ccc2ncn(CCNC(C)=O)c2c1	MTNR1A	β-arrestin recruitment, agonist		EC50	871 nM
COc1ccc2c(c1)N(Cc1cc(=O)c(OC)co1)CCO2	MTNR1A	cAMP, agonist, luciferase		EC50	0.56 nM
OC[C@@]12C[C@@H]1[C@@H](n1cnc3c(N[C@H](C4CCC4)C4CC4)nc(I)nc31)[C@H](O)[C@@H]2O	HTR2C	calcium signal, antagonist		Kb	288 nM
COC(=O)[C@H](C)Nc1ccnc(Nc2cccc(-c3cccnc3)c2)n1	FLT3	enzyme activity, inhibitor		IC50	> 22000 nM
Cc1cnc(-c2ccc(-c3ccc(NC(=O)Nc4c(F)cc(F)cc4F)cc3F)c3c2C(=O)NC3)[nH]1	Aurora kinase A (AURKA, Homo sapiens, UniProt O14965)	binding, competition with immobilised ligand		Kd	2.9 nM
COc1ccc(CNc2cccnc2)cc1Br	MTNR1A	cAMP, agonist, luciferase		EC50	49 nM
CC(C)c1ccc(NC(=O)O[C@H](Cn2ccnc2)c2ccc(F)cc2)cc1	CYP51	binding		Kd	32 nM
